Reference: PubChem BioAssay AID624013 (Broad Institute, 2012)
“And” between values parts separate entries of the source, which are not always exact repeats. Equal entries are not always repeated. The source made the active and inactive calls.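 Rule for the calls: active = compounds whose fitted growth inhibition curve reaches half effect at or below twice the top tested dose; inconclusive = flat inhibition between 30 and 70 percent, or poor fit; inactive = the rest.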

Tested on: not listed separately
Assay: C. glabrata growth inhibition on glucose, dose response, glucose medium, plate reader, dry powder, set 4 (AID 624013)
Details: Candida glabrata growth, glucose medium, OD600, 48 h; at 3 µM (top of the series)
Method in brief: (§1)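 System: Candida glabrata yeast cells, whole organism; Buffer or medium: CSM medium supplemented with glucose; Incubation: 48 h at 30 °C, no shaking; Measured by: OD600 absorbance; Controls: amphotericin B at 10 µM as positive control.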
With `CCOC(=O)N1C(=O)C2(CCCCC2)N(c2ccccc2)C1=S` the activity change, negative = inhibition was -11.8% (inactive).
In the case of `CCOC(=O)N1C(=O)C2(CCCCC2)N(c2ccc(Cl)cc2)C1=S`, the activity change, negative = inhibition is reported as -19.6% (inactive).
For `CCOC(=O)N1C(=O)C2(CCCCC2)N(c2ccc(C#N)cc2)C1=S`, the activity change, negative = inhibition was -17% (inactive).
For `CCOC(=O)N1C(=O)C2(CCCCC2)N(c2cccc(C)c2)C1=S`, the activity change, negative = inhibition was -14.7% (inactive).
For `CCOC(=O)N1C(=O)C2(CCCCC2)N(c2ccc(C)cc2)C1=S`, the activity change, negative = inhibition was -13.3% (inactive) and -16.5% (inactive).
With `CCOC(=O)N1C(=O)C2(CCCCC2)N(c2ccc(F)cc2)C1=S` the activity change, negative = inhibition was -16.3% (inactive).
In the case of `C/C=C/[C@@H]1[C@H]2C[C@@H](C)CC[C@@H]2C(C)=C[C@H]1C(=O)c1c(O)c(-c2ccc(O)cc2)c[nH]c1=O`, the activity change, negative = inhibition is reported as -2.31% (inactive).

Tested on: Candida glabrata growth, glucose medium, OD600, 48 h
Assay: as above
Details: not given
Method in brief: as §1
With `CC1/C=C/C=C\C=C\C=C\C=C\C=C\C=C\C(O[C@H]2OC(C)C(O)C(N)C2O)CC2OC(O)(CC(O)CC(O)C(O)CCC(O)CC(O)CC(=O)OC(C)C(C)C1O)CC(O)C2C(=O)O` (stereo partly drawn) the AC50 was 2120 nM.
